# In the library only some 1.4% were active in any assay of this set; here they are far more common.
# NR1D1 modulator: modulators of human Rev-erb alpha DNA binding; P20393; Rev-erbα–FITC-DNA binding, fluorescence polarization, 90 min; activity, % at 10 µM; 370,000 compounds, 0.79% hits;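 active means activity above about 14%, limit read from the data; passing the limit was not always enough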;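 further: 0% = DMSO wells with 35 nM protein and 100% = DMSO wells with 750 nM protein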
# Target sequence (P20393 whole entry, looked up): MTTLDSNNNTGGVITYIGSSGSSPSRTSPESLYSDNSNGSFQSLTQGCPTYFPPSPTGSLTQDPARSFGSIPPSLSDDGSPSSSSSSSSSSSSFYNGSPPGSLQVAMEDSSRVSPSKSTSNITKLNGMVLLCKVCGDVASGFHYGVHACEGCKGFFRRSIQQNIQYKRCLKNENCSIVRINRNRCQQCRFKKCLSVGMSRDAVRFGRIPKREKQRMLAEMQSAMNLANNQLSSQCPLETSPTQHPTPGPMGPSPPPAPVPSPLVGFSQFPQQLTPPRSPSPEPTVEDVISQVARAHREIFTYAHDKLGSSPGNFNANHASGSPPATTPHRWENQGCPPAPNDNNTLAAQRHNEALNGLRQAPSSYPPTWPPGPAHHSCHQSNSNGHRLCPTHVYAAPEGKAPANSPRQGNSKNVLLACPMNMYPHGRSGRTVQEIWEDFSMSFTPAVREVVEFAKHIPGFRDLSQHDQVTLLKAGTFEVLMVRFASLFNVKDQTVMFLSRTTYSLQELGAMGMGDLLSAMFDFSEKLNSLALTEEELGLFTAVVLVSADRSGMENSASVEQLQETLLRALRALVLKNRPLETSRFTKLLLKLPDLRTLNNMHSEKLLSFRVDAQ
# NR2E3 ag-1: activates human photoreceptor nuclear receptor NR2E3; 320,000 compounds, 0.12% hits; inhibition of corepressor binding, % at 4.78 µM; Q9Y5X4; GST-NR2E3/biotin-RetCOR TR-FRET, 1536-well;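 active means percent inhibition above the cutoff of mean plus 3 SD of all tested compounds, set per screening campaign, cut at about 20% in these data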;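 further: 0% = DMSO wells and 100% = biotin wells as full block of FRET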
#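 system = GST-tagged NR2E3 plus biotinylated RetCOR corepressor | input = 1.35 nM GST-NR2E3 | also added = 7 nM biotin-RetCOR | schedule = 5 h incubation at 4 °C | measured by = TR-FRET with europium anti-GST and streptavidin-D2, 340 nm excitation | read-out = percent loss of FRET ratio relative to control wells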
# NR2E3 ag-2: human photoreceptor-specific nuclear receptor agonism. inhibition of corepressor binding, % at 3.98 µM. AID 602229. CHO-S Gal4-NCOR/VP16-NR2E3 two-hybrid, luciferase. 360,000 compounds, 0.35% hits. Q9Y5X4;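 active means inhibition above the mean of all tested compounds plus 3 SD, cut at about 70% in these data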;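 further: 0% = DMSO with NR2E3 transfected cells and 100% = cells lacking NR2E3 construct; higher means lower luciferase signal from less NR2E3 corepressor binding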
# PG9 Ab binder: small molecules binding HIV-1 gp120 antibody PG9; TR-FRET gp120-PG9 antibody binding; inhibition, % at 6.7 µM; 360,000 compounds, 0.43% hits; in the data active means inhibition above about 8.5%
# NR1D1 mod conf: Rev-erb alpha (human) modulation, hit confirmation; shares compounds with NR1D1 modulator; Rev-erb alpha FITC-DNA binding, fluorescence polarization, 90 min; activation, % at 25 µM; 3,000 compounds, 61% hits; AID 1259319;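 active means activation at or above a set limit, or at least 3 SD above the negative control mean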;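 further: 0% = 35 nM protein with DMSO and 100% = 750 nM protein high control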
# RORg counter: affects RORgamma DNA binding in a Rev-erb alpha counter-screen | shares compounds with NR1D1 modulator | purified RORgamma protein-FITC-DNA binding, fluorescence polarization | IC50, µM | 910 compounds, 8% hits;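 active means Compounds whose fitted half-maximal concentration for disrupting protein-DNA binding is below 10 micromolar; the record names Rev-erb in its text, so the target is in doubt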
# * hit, by the source's call; i = inactive; . = not tested or not shown.
SMILES,NR1D1 modulator,NR2E3 ag-1,NR2E3 ag-2,PG9 Ab binder,NR1D1 mod conf,others
CC(C)c1cc(Br)ccc1OCCN1C(=O)NC(C)(C)C1=O,14*,-2,-8,-1,1,
Cc1nn(-c2ccc(F)cc2)c2nc(N)c(C#N)c(-c3ccc(O)c(O)c3)c12,5,.,-23,1,.,
Cn1c(=O)c2c(SCC(=O)Nc3ccccc3F)nc(-c3ccccc3F)nc2n(C)c1=O,26*,0,-2,-1,3,
CCOc1ccc2[nH]c3c(=O)n(CCC4=CCCCC4)cnc3c2c1,19*,3,-14,-2,0,
CC(C)(C)C(=O)C(Oc1ccc(Cl)cc1)n1ccnc1 (stereo unspecified),-7,.,.,.,.,
CCCCC(=O)N=c1sc2c(OC)ccc(OC)c2n1C,23*,3,-11,-1,8,
CN1CCS/C1=C/C=C1\SC(=S)N(CC(=O)O)C1=O,302*,-8,1,-25,246*,RORg counter=>40
CCn1c2ccccc2c2cc(NC(=O)CSc3nnc(-c4ccccc4)n3Cc3ccco3)ccc21,-1,.,.,.,.,
CSc1ccc(CCNC(=O)c2cc(-c3ccccc3)c(N3CCOCC3)s2)cc1,67*,4,-1,2,51*,RORg counter=i
CCOc1ccc(CCNC(=O)CCOc2cc(C)ccc2C)cc1OCC,-1,3,-26,0,.,
CCOC(=O)CNC(=O)N(C)[C@H]1C[C@H]2c3[nH]c4c(-c5cccc(C)c5)cccc4c3CCN2C(=O)[C@H]1[C@H](C)O,-6,.,.,.,.,
COc1cccc(C(=O)n2ccc3ccc(-c4ccc5ccn(Cc6ccccc6)c5c4)cc32)c1,24*,.,.,.,52*,RORg counter=6.8*
COc1cc(NC(=O)c2n[nH]c(=O)c3ccccc23)cc(OC)c1,26*,-2,13,7,20*,
COc1ccc(CNc2ncnc3cc(Cl)ccc23)cc1,5,6,21,0,.,
O=C(c1ccccc1F)N(Cc1ccc2c(c1)OCO2)Cc1cc2cc3c(cc2n2nnnc12)OCO3,34*,-1,-19,-1,16,
COC(=O)[C@]12C[C@H](CC(=O)NCc3cccs3)C(=O)N(Cc3cccc4ccccc34)C1=C[C@H](COCc1ccccc1)O[C@@H]2C,0,.,.,.,.,
Cc1ccc(-c2c(C)sc(=NC(=O)c3ccco3)n2C)cc1,37*,5,-142,1,16*,
Cc1cnn(-c2ccc3nnc(-c4ccc(Cl)cc4)n3n2)c1,22*,2,-6,-2,27*,
C(=Cc1c[nH]c2ccccc12)c1nccc2ccccc12,25*,.,-175,-2,23*,
COc1cccc(CNC(=O)COC(=O)c2cc(Br)c(Br)s2)c1,21*,6,1,1,18*,
O=C(CC1CCCC1)N1CC[C@H]2[C@H](CCCN2Cc2ccccc2)C1,-4,.,.,.,.,
CCOc1cc(N(CC)CC)ccc1/C=C(/C#N)c1nc2ccccc2[nH]1,73*,0,7,-2,58*,RORg counter=>40
N#Cc1cc2cc3c(cc2nc1SCC(=O)N1CCOCC1)OCCO3,17*,-1,11,0,7,
Cc1cc2c(cc1S(=O)(=O)N1CCN(c3cccc(C(F)(F)F)c3)CC1)OCC(=O)N2,4,2,-26,-1,.,
Cc1oc2ccc(O)cc2c1C(=O)c1ccc([N+](=O)[O-])cc1,-3,2,-38,-3,.,
SMILES,NR1D1 modulator,NR2E3 ag-1,NR2E3 ag-2,PG9 Ab binder,NR1D1 mod conf,others
Cn1cncc1C#Cc1ccc2cc(C3(O)CCCCC3)oc(=O)c2c1,70*,-1,5,1,43*,RORg counter=>40
N#C/C(=C(/O)c1cccc(F)c1)c1nc2ccccc2s1,1,3,-77,0,.,
N#Cc1cnc2cc(-c3ccccc3)nn2c1N,27*,0,-30,-2,32*,RORg counter=>40
CCc1ccc(NC(=O)CCc2nc3sc4c(c3c(=O)[nH]2)CCCC4)cc1,19*,-2,-1,7,7,
CC(=O)Nc1cccc(Nc2nc(-c3ccccc3)nc3ccccc23)c1,-1,-3,-16,0,.,
COc1ccc(S(=O)(=O)NCC(=O)N2CCN(c3ccccn3)CC2)c(OC)c1,-4,.,.,.,.,
CC(=O)Nc1sc(C)c(C)c1C(=O)OCC(=O)N(Cc1ccccc1)C(C)C,42*,2,11,-2,32*,RORg counter=>40
CCOc1ccc(N=C2SCC(=O)N2CC)cc1,-4,1,7,2,.,
COc1ccc(C(=O)NCc2ccccc2)cc1Br,4,2,-7,1,.,
Cc1cc(NC(=O)CSc2nc3ccccc3cc2C#N)no1,27*,3,-52,-10,18*,
COc1ccc(S(=O)(=O)Oc2ccc3ccccc3c2)cc1,-3,-6,-88,2,.,
Cc1ccc(S(=O)(=O)NCc2ccccn2)c(C)c1C,-4,4,0,-3,.,
O=S(=O)(O)c1cccc(N=Nc2c(O)ccc3ccccc23)c1,30*,1,-13,-8,6,
NC(=O)c1cc[n+](CC2=C(C(=O)O)N3C(=O)[C@@H](NC(=O)Cc4cccs4)[C@H]3SC2)cc1,-2,.,.,.,.,
Cc1ccc(-c2nc3sc4c(c3c(=O)n2N)CC(C)(C)OC4)cc1,15,3,-3,0,.,
COc1cc(C(=O)Nc2ccccc2-c2nnn(CC(N)=O)n2)cc(OC)c1OC,3,4,-10,1,.,
CC1(C)O[C@@H]2CC3C4CCC5=CC(=O)C=C[C@]5(C)C4[C@@H](O)C[C@]3(C)[C@]2(C(=O)CO)O1 (stereo partly specified),-7,.,.,.,.,
COc1ccc(NC(=O)Cn2c(=O)n(-c3ccccc3)c(=O)c3oc4ccccc4c32)c(OC)c1,12,4,-5,0,.,
CC(=O)Nc1nc(CC(C)C)cc2c1c(=O)oc1ccccc12,27*,2,-15,6,3,
COc1cccc(NC(=O)CSc2nc3ccccc3c3nc4ccccc4n23)c1,54*,0,-35,0,-6,
Cn1c(=O)c(=O)n(C)c2cc(S(=O)(=O)N3CCN(Cc4ccc5c(c4)OCO5)CC3)ccc21,-6,.,.,.,.,
C[C@@H]1C=CCCO[C@]12C(=O)N(CC1CC1)c1cccc(Br)c12,13*,.,.,1,-2,
COC(=O)c1ccccc1NC(=O)CSCC(=O)Nc1ccccc1,1,3,-5,3,.,

# Bioassay records from PubChem.
